Data published in ChEMBL document CHEMBL2407016 (J Med Chem, 2013).
pIC50, pKd: −log10 of the molar value. Activity calls are given as the source filed them. No cut-off for these calls is given here.

What was measured:
[1] = Inhibition of Plasmodium falciparum DXR using DXP as substrate measured every 5 secs for 250 secs in presence of NADPH
[2] = Inhibition of Escherichia coli DXR using DXP as substrate measured every 5 secs for 250 secs in presence of NADPH
[3] = target: T1, 1-deoxy-D-xylulose 5-phosphate reductoisomerase (Mycobacterium tuberculosis, UniProt P9WNS1); assay: Inhibition of Mycobacterium tuberculosis DXR using DXP as substrate measured every 5 secs for 250 secs in presence of NADPH
T1 sequence (P9WNS1 whole entry): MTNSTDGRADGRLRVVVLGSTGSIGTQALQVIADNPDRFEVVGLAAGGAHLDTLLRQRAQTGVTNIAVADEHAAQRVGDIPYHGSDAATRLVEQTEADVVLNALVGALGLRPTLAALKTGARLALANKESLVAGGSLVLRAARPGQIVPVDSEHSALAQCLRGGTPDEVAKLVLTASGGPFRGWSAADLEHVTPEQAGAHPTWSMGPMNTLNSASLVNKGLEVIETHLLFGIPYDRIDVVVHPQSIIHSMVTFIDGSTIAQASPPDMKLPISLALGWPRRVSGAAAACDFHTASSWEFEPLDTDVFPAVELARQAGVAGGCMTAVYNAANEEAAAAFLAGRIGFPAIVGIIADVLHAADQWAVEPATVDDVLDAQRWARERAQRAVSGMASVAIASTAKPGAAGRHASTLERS
Procedure, shortened: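 MtDXR activity assay run with NADPH cofactor at 200 μM; IC50 taken from inhibition of enzyme activity.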

[4] = system: Mycobacterium tuberculosis; assay: Antibacterial activity against Mycobacterium tuberculosis H37Rv assessed as growth inhibition by Alamar blue assay; assay type: functional, organism-based
[5] = system: Plasmodium falciparum; assay: Antimalarial activity against Plasmodium falciparum 3D7 assessed as parasite growth inhibition after 18 hrs by SYBR Green-1 staining-based fluorescence assay; assay type: functional, organism-based; details: 3D7, 18 h
[6] = target: T2, 1-deoxy-D-xylulose 5-phosphate reductoisomerase (Mycobacterium tuberculosis) (UniProt P9WNS1); assay: Inhibition of Mycobacterium tuberculosis DXR using DXP as substrate at 100 uM measured every 5 secs for 250 secs in presence of NADPH relative to control
T2 sequence (whole entry): T1 sequence (P9WNS1 whole entry)

[7] = target: T1, 1-deoxy-D-xylulose 5-phosphate reductoisomerase; assay: Binding affinity to Mycobacterium tuberculosis DXR assessed as dissociation constant by spectrofluorimetric analysis in presence of NADPH and MnCl2
Procedure, shortened: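 Purified MtDXR; binding followed by direct fluorescence from changes in the environment of the protein's six tryptophan residues.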

Work on `O=CN(O)CCCP(=O)(O)O` [FOSMIDOMYCIN] yielded a pIC50 [1] of 7.49 and a pIC50 [2] of 7.30.
For `O=C(NCC(=O)N(O)CCCP(=O)(O)O)C1CC1`, the pIC50 [1] was 5.48, the pIC50 [3] was < 3.70 and the pIC50 [2] was 5.15.
In the case of `O=C(CCCOc1ccccc1)NCC(=O)N(O)CCCP(=O)(O)O`, the pIC50 [1] was 6.40, the pIC50 [3] was < 3.70 and the pIC50 [2] was 6.00.
In the case of `Cc1ccccc1C(=O)N(O)CCC(c1ccc(Cl)c(Cl)c1)P(=O)(O)O` (stereo not given), the “growth inhibition (GI)” value [4] was “inactive”, the pIC50 [5] was < 5.00 and the inhibition [6] was 95%. The pIC50 [3] was 6.08.
In the case of `O=C(c1ccco1)N(O)CCCP(=O)(O)O`, the pIC50 [3] was 4.31.
With `CC(=O)N(O)CCCP(=O)(O)O` [FR-900098] the pIC50 [1] was 7.74 and the pIC50 [2] was 7.29.
In the case of `O=C(c1ccccc1Cn1cncn1)N(O)CCC(c1ccc(Cl)c(Cl)c1)P(=O)(O)O` (stereo not given), the “growth inhibition (GI)” value [4] was “inactive”, the pKd [7] was 7.40 and the pIC50 [5] was < 5.00. For the same compound, the inhibition [6] was 70% and the pIC50 [3] was 4.89.
`CC(=O)N(O)CCC(c1ccc(Cl)c(Cl)c1)P(=O)(O)O` (stereo not given) gave a pKd [7] of 6.44.
`O=C(c1cccnc1)N(O)CCCP(=O)(O)O` gave a pIC50 [3] of 5.80.
`CCC(=O)N(O)CCCP(=O)(O)O` showed a pIC50 [3] of 4.57.
In the case of `O=C(c1ccc(Cn2cncn2)cc1)N(O)CCC(c1ccc(Cl)c(Cl)c1)P(=O)(O)O` (stereo not given), the “growth inhibition (GI)” value [4] was “inactive”, the pKd [7] was 6.70 and the pIC50 [5] was 6.72. For the same compound, the inhibition [6] was 80% and the pIC50 [3] was 5.92.
For `O=C(C1CC1)N(O)CCCP(=O)(O)O`, the pIC50 [3] was 3.81 and the pIC50 [2] was 5.35.
With `O=C(c1cccc(Cn2cncn2)c1)N(O)CCC(c1ccc(Cl)c(Cl)c1)P(=O)(O)O` (stereo not given) the “growth inhibition (GI)” value [4] was “inactive”, the pKd [7] was 6.77 and the pIC50 [5] was 6.41. For the same compound, the inhibition [6] was 90% and the pIC50 [3] was 6.85.
For `O=C(c1ccccc1C(F)(F)F)N(O)CCC(c1ccc(Cl)c(Cl)c1)P(=O)(O)O` (stereo not given), the “growth inhibition (GI)” value [4] was “inactive”, the inhibition [6] was 70% and the pIC50 [3] was 5.05.
In the case of `O=C(c1ccccc1)N(O)CCC(c1ccc(Cl)c(Cl)c1)P(=O)(O)O` (stereo not given), the “growth inhibition (GI)” value [4] was “inactive”, the pKd [7] was 6.68 and the pIC50 [5] was 7.40. The inhibition [6] was 100% and the pIC50 [3] was 6.49.
For `O=C(c1ccccc1Cc1cccs1)N(O)CCC(c1ccc(Cl)c(Cl)c1)P(=O)(O)O` (stereo not given), the “growth inhibition (GI)” value [4] was “inactive”, the pIC50 [5] was < 5.00 and the inhibition [6] was 90%. For the same compound, the pIC50 [3] was 5.15.
In the case of `O=CN(O)CCC(c1ccc(Cl)c(Cl)c1)P(=O)(O)O` (stereo not given), the pKd [7] was 6.92.
With `O=C(c1ccccc1OC(F)(F)F)N(O)CCC(c1ccc(Cl)c(Cl)c1)P(=O)(O)O` (stereo not given) the “growth inhibition (GI)” value [4] was “inactive”, the pKd [7] was 7.05 and the pIC50 [5] was < 5.00. For the same compound, the inhibition [6] was 90% and the pIC50 [3] was 5.10.
For `O=C(Cc1ccccc1)N(O)CCCP(=O)(O)O`, the pKd [7] was 6.49, the pIC50 [3] was 4.17 and the pIC50 [2] was 4.89.
In the case of `O=C(c1ccccc1)N(O)CCCP(=O)(O)O`, the pIC50 [1] was 7.21, the pIC50 [3] was 5.70 and the pIC50 [2] was 6.89.
With `O=C(c1ccccc1-c1ccccc1)N(O)CCC(c1ccc(Cl)c(Cl)c1)P(=O)(O)O` (stereo not given) the “growth inhibition (GI)” value [4] was “inactive”, the pIC50 [5] was < 5.00 and the inhibition [6] was 60%. For the same compound, the pIC50 [3] was 4.68.
With `O=C(c1ccccc1Nc1cccc(C(F)(F)F)c1)N(O)CCC(c1ccc(Cl)c(Cl)c1)P(=O)(O)O` (stereo not given) the “growth inhibition (GI)” value [4] was “inactive”, the pKd [7] was 7.05 and the pIC50 [5] was < 5.00. It also gave an inhibition [6] of 80% and a pIC50 [3] of 4.72.
With `CC(=O)Oc1cccc(C(=O)N(O)CCC(c2ccc(Cl)c(Cl)c2)P(=O)(O)O)c1` (stereo not given) the “growth inhibition (GI)” value [4] was “inactive”, the pIC50 [5] was 5.41 and the inhibition [6] was 30%. For the same compound, the pIC50 [3] was < 4.00.
For `NC(=O)c1cncc(C(=O)N(O)CCCP(=O)(O)O)c1`, the pIC50 [3] was 5.44.
Compound `O=C(c1ccc2ccccc2c1)N(O)CCCP(=O)(O)O` has a pIC50 [3] of 5.70.
In the case of `C[C@@H]1CC[C@H]2[C@@H](C)C(=O)O[C@@H]3O[C@@]4(C)CC[C@@H]1[C@]32OO4` [ARTEMISININ], the pIC50 [5] was 8.30.
